# Source: ChEMBL document CHEMBL1158007, “Steroidal glycosides from the bulbs of Allium jesdianum” (J Nat Prod, 1999)
# Assays:
# DU-145 = experiment: Growth inhibition of human DU-145 cells after 72 hrs by MTT assay; format: functional; conditions: DU-145, 72 h
# UACC-62 = experiment: Growth inhibition of human UACC-62 cells after 72 hrs by MTT assay; format: functional; conditions: UACC-62, 72 h
# SN12C = experiment: Growth inhibition of human SN12C cells after 72 hrs by MTT assay; format: functional; conditions: read-out: LC50 (the source's name)
# SK-MEL-2 = experiment: Growth inhibition of human SK-MEL-2 cells after 72 hrs by MTT assay; format: functional; conditions: SK-MEL-2, 72 h
# HCC 2998 = experiment: Growth inhibition of human HCC2998 cells after 72 hrs by MTT assay; format: functional; conditions: HCC 2998, 72 h
# NCI-H23 = experiment: Growth inhibition of human NCI-H23 cells after 72 hrs by MTT assay; format: functional; conditions: NCI-H23, 72 h
# LOX IMVI = experiment: Growth inhibition of human LOX IMVI cells after 72 hrs by MTT assay; format: functional
# MOLT-4 = experiment: Growth inhibition of human MOLT-4 cells after 72 hrs by MTT assay; format: functional; conditions: MOLT-4, 72 h
# OVCAR-5 = experiment: Growth inhibition of human OVCAR5 cells after 72 hrs by MTT assay; format: functional; conditions: OVCAR-5, 72 h
# OVCAR-3 = experiment: Growth inhibition of human OVCAR-3 cells after 72 hrs by MTT assay; format: functional; conditions: OVCAR-3, 72 h
# MDA-MB-435 = experiment: Growth inhibition of human MDA-MB-435 cells after 72 hrs by MTT assay; format: functional; conditions: MDA-MB-435, 72 h
# SNB-75 = experiment: Growth inhibition of human SNB-75 cells after 72 hrs by MTT assay; format: functional; conditions: SNB-75, 72 h
# CCRF-CEM = experiment: Growth inhibition of human CCRF-CEM cells after 72 hrs by MTT assay; format: functional
# SNB-19 = experiment: Growth inhibition of human SNB-19 cells after 72 hrs by MTT assay; format: functional; conditions: SNB-19, 72 h
# T47D = experiment: Growth inhibition of human T47D cells after 72 hrs by MTT assay; format: functional
# SF-268 = experiment: Growth inhibition of human SF-268 cells after 72 hrs by MTT assay; format: functional; conditions: SF-268, 72 h
# CAKI-1 = experiment: Growth inhibition of human Caki-1 cells after 72 hrs by MTT assay; format: functional; conditions: CAKI-1, 72 h
# UO-31 = experiment: Growth inhibition of human UO-31 cells after 72 hrs by MTT assay; format: functional; conditions: UO-31, 72 h
# [1] = Growth inhibition of human SK MEL28 cells after 72 hrs by MTT assay; format: functional; conditions: SK-MEL-28, 72 h
# COLO 205 = experiment: Growth inhibition of human COLO205 cells after 72 hrs by MTT assay; format: functional; conditions: COLO 205, 72 h
# HL-60 = experiment: Cytotoxicity against human HL-60 cells after 72 hrs by MTT assay; format: functional, cell-based; conditions: HL-60, 72 h
# Outline: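 HL-60 cells grown in RPMI 1640 with 10% FBS, L-glutamine, penicillin and streptomycin, seeded at 3 × 10^4 cells/mL, and preincubated 24 h at 37 °C in 5% CO2. Sample in EtOH-H2O (1:1) added to a final 0.01-10 µg/mL, with vehicle-only controls, for 72 h. MTT added for 4 h, then formazan dissolved in DMSO and read at 550 nm. IC50 taken from the dose-response curve.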
# UACC-257 = experiment: Growth inhibition of human UACC-257 cells after 72 hrs by MTT assay; format: functional; conditions: UACC-257, 72 h
# M14 = experiment: Growth inhibition of human M14 cells after 72 hrs by MTT assay; format: functional; conditions: M14, 72 h
# K562 = experiment: Growth inhibition of human K-562 cells after 72 hrs by MTT assay; format: functional; conditions: K562, 72 h, read-out: LC50 (the source's name)
# SK-MEL-5 = experiment: Growth inhibition of human SK-MEL-5 cells after 72 hrs by MTT assay; format: functional; conditions: SK-MEL-5, 72 h
# A549 = experiment: Growth inhibition of human A549 cells after 72 hrs by MTT assay; format: functional; conditions: A549, 72 h
# ACHN = experiment: Growth inhibition of human ACHN cells after 72 hrs by MTT assay; format: functional
# MDA-N = experiment: Growth inhibition of human MDA-N cells after 72 hrs by MTT assay; format: functional
# MCF7 = experiment: Growth inhibition of human MCF7 cells after 72 hrs by MTT assay; format: functional; conditions: MCF7, 72 h
# EKVX = experiment: Growth inhibition of human EKVX cells after 72 hrs by MTT assay; format: functional
# [2] = Growth inhibition of human HCT 116 cells after 72 hrs by MTT assay; format: functional; conditions: HCT-116, 72 h
# HOP-62 = experiment: Growth inhibition of human HOP-62 cells after 72 hrs by MTT assay; format: functional; conditions: HOP-62, 72 h
# HT-29 = experiment: Growth inhibition of human HT-29 cells after 72 hrs by MTT assay; format: functional; conditions: HT-29, 72 h
# [3] = read-out: LC50 (the source's name)
smiles,measurement,setting,value
C[C@@H]1CC[C@@]2(OC1)O[C@H]1C[C@H]3[C@@H]4CC[C@H]5C[C@@H](O[C@@H]6O[C@H](CO)[C@H](O[C@@H]7O[C@H](CO)[C@@H](O)[C@H](O[C@@H]8OC[C@@H](O)[C@H](O)[C@H]8O)[C@H]7O[C@@H]7O[C@H](CO)[C@@H](O)[C@H](O)[C@H]7O)[C@H](O)[C@H]6O)[C@H](O)C[C@]5(C)[C@H]4CC[C@]3(C)[C@H]1[C@@H]2C,GI50,DU-145,2400 nM
same,TGI,DU-145,14 µM
same,CC50,DU-145; [3],54 µM
same,GI50,UACC-62,17 µM
same,TGI,UACC-62,42 µM
same,CC50,UACC-62; [3],< 100 µM
same,CC50,SN12C,< 100 µM
same,GI50,SK-MEL-2,5.5 µM
same,TGI,SK-MEL-2,19 µM
same,CC50,SK-MEL-2; [3],48 µM
same,GI50,HCC 2998,12 µM
same,TGI,HCC 2998,25 µM
same,CC50,HCC 2998; [3],50 µM
same,GI50,NCI-H23,2000 nM
same,TGI,NCI-H23,8.7 µM
same,CC50,NCI-H23; [3],36 µM
same,GI50,LOX IMVI,1400 nM
same,TGI,LOX IMVI,7.9 µM
same,GI50,MOLT-4,41 µM
same,TGI,MOLT-4,97 µM
same,CC50,MOLT-4; [3],< 100 µM
same,GI50,OVCAR-5,5 µM
same,TGI,OVCAR-5,20 µM
same,CC50,OVCAR-5; [3],59 µM
same,GI50,OVCAR-3,2600 nM
same,TGI,OVCAR-3,9.1 µM
same,CC50,OVCAR-3; [3],35 µM
same,GI50,MDA-MB-435,11 µM
same,TGI,MDA-MB-435,26 µM
same,CC50,MDA-MB-435; [3],66 µM
same,GI50,SNB-75,14 µM
same,TGI,SNB-75,28 µM
same,CC50,SNB-75; [3],59 µM
same,GI50,CCRF-CEM,250 nM
same,TGI,CCRF-CEM,550 nM
same,CC50,CCRF-CEM; [3],2000 nM
same,GI50,SNB-19,12 µM
same,TGI,SNB-19,27 µM
same,CC50,SNB-19; [3],60 µM
same,GI50,T47D,5.4 µM
same,TGI,T47D,28 µM
same,CC50,T47D; [3],< 100 µM
same,GI50,SF-268,13 µM
same,TGI,SF-268,28 µM
same,CC50,SF-268; [3],59 µM
same,GI50,CAKI-1,1400 nM
same,TGI,CAKI-1,18 µM
same,CC50,CAKI-1; [3],< 100 µM
same,GI50,UO-31,2400 nM
same,TGI,UO-31,12 µM
same,CC50,UO-31; [3],50 µM
same,GI50,[1],15 µM
same,TGI,[1],33 µM
same,CC50,[1]; [3],71 µM
same,GI50,COLO 205,1400 nM
same,TGI,COLO 205,32 µM
same,CC50,COLO 205; [3],< 100 µM
same,IC50,HL-60,1.5 µg/mL
same,GI50,UACC-257,17 µM
same,TGI,UACC-257,36 µM
same,CC50,UACC-257; [3],71 µM
same,GI50,M14,16 µM
same,TGI,M14,35 µM
same,CC50,M14; [3],74 µM
same,CC50,K562,< 100 µM
same,GI50,SK-MEL-5,4.1 µM
same,TGI,SK-MEL-5,40 µM
same,CC50,SK-MEL-5; [3],< 100 µM
same,GI50,A549,350 nM
same,CC50,A549; [3],< 100 µM
same,GI50,ACHN,2800 nM
same,TGI,ACHN,12 µM
same,CC50,ACHN; [3],38 µM
same,GI50,MDA-N,11 µM
same,TGI,MDA-N,28 µM
same,CC50,MDA-N; [3],74 µM
same,GI50,MCF7,300 nM
same,TGI,MCF7,620 nM
same,CC50,MCF7; [3],1900 nM
same,GI50,EKVX,11 µM
same,TGI,EKVX,27 µM
same,CC50,EKVX; [3],63 µM
same,GI50,[2],3.9 µM
same,TGI,[2],18 µM
same,CC50,[2]; [3],81 µM
same,GI50,HOP-62,1200 nM
same,TGI,HOP-62,2800 nM
same,CC50,HOP-62; [3],6.2 µM
same,GI50,HT-29,1100 nM
same,TGI,HT-29,3.1 µM
